Compound activity deposited in PubChem by several laboratories.
Rtt109 Vps75 – blocks Candida albicans Rtt109/Vps75 acetyltransferase activity; 330,000 compounds, 0.16% hits; purified Rtt109/Vps75, ThioGlo CoA-SH fluorescence, 4 h; Q5AAJ8; inhibition, % at 34.9 µM;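 active = inhibition of at least 50% in every replicate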
TPT1 inhibitor – C. albicans TPT1 enzyme inhibition; recombinant caTPT1, FP RNA substrate dephosphorylation; inhibition, % at 5 µM; AID 1962; 300,000 compounds, 0.81% hits;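 active = inhibition above the mean of all tested compounds plus 3 SD, set per screening campaign, cut at about 24% in these data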
CSN inh – blocks human CSN-mediated cullin deneddylation. Q92905. Purified CSN, SCF-Nedd8-OG deneddylation, fluorescence polarization. inhibition, % at 12.5 µM. 360,000 compounds, 0.38% hits;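 active = pattern-corrected inhibition above about 35%, with an unprinted fluorescence ratio check between 0.5 and 1.5, limit read from the data, passing the limit was not always enough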
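Material: purified human Csn5 enzyme expressed in HEK293T cells / Medium: Tris buffer pH 7.5, NaCl, DTT, Tween-20, trehalose, ovalbumin / Compound dosing: 12.5 µM single point / Schedule: 90 min incubation of compound, enzyme and substrate at room temperature / Signal: fluorescence polarization of the substrate / Control set: no-enzyme wells high, enzyme-with-substrate wells low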
HNF4A DNA FP – change in binding of human HNF4 alpha to DNA | P41235 | HNF4a-FITC DNA binding, fluorescence polarization, 1 h | activity change, % at 10 µM | 360,000 compounds, 0.3% hits; in the data active = activity change above about 30%, passing the limit was not always enough
Target sequence (P41235 whole entry, looked up): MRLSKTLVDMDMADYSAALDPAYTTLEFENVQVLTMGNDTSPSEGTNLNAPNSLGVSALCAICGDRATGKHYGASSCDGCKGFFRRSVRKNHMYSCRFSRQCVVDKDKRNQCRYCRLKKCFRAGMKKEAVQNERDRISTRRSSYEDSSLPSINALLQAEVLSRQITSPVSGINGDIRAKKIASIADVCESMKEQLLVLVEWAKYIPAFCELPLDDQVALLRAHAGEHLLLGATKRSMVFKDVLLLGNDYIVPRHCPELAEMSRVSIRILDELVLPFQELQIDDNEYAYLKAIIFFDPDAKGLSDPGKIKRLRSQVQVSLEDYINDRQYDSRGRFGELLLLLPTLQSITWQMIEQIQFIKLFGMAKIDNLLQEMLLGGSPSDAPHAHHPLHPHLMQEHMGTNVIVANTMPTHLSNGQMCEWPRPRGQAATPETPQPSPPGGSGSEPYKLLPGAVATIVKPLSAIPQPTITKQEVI
TPT1 inh confirm – TPT1 (C. albicans) inhibition, confirmation | recombinant caTPT1, fluorescence polarization, RNase T1 coupled | AID 2149 | 2,400 compounds, 74% hits | shares compounds with TPT1 inhibitor | inhibition, % at 5 µM;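 active = inhibition above the primary screen limit, the mean inhibition of all tested compounds plus 3 SD, cut at about 25% in these data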
RNase T1 inh – counter-screen for TPT1 inhibitors: inhibitors of Aspergillus oryzae RNase T1; shares compounds with TPT1 inhibitor; RNase T1 cleavage, fluorescence polarization, 1536-well; inhibition, % at 5 µM; 2,400 compounds, 83% hits;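 active = inhibition above the solvent-only control well mean plus 3 SD, limit set per screening run, cut at about 23% in these data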;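 note: inhibitors block cleavage so intact labeled substrate keeps polarization high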
Target sequence (P00651 whole entry, looked up): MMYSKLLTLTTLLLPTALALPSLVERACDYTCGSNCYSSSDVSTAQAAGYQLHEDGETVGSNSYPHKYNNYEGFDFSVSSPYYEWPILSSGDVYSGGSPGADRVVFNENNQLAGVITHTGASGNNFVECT
Numbers stand for hits; - = inactive; ? = inconclusive; . = no result given; + = active, no number. Shown are actives, neighbours in structure and some others; about 1.2% of the full set was active somewhere.

SMILES	Rtt109 Vps75	TPT1 inhibitor	CSN inh	HNF4A DNA FP	TPT1 inh confirm	RNase T1 inh
CCN1CCc2c(sc(NC(=O)c3ccc(S(=O)(=O)N(C)c4ccccc4)cc3)c2C(=O)NC)C1	-	133	-	-	150	145
CN1CCc2c(sc3nc(SCC(N)=O)n(-c4ccc(Cl)cc4)c(=O)c23)C1	-	86	-	43	64	78
COc1ccc(S(=O)(=O)N(C)C[C@H]2Oc3ccc(NC(=O)c4ccncc4)cc3C(=O)N([C@H](C)CO)C[C@@H]2C)cc1	-	.	-	-	.	.
COCCn1c(C)cc(C(=O)COC(=O)c2ccc(NC(=O)CC#N)cc2)c1C	-	51.6	-	-	30.1	41.5
O=C(c1cc(-c2cccnc2)nc2ccccc12)N1CCN(S(=O)(=O)c2ccc(Cl)s2)CC1	-	.	-	-	.	.
Cc1c(O)ccc(/C(Cc2ccc3ccccc3n2)=N\N)c1O	-	29	-	-	36	47
CCOC(=O)c1ccccc1NC(=O)Cc1ccc(S(=O)(=O)N2CCCC2)s1	-	.	-	-	.	.
C=CCN1C(=O)CSC1=Nc1ccc(C(=O)O)cc1	-	-	-	-	.	.
O=C1[C@@H]2Cc3c([nH]c4ccccc34)C(c3ccccc3)N2C(=O)CN1CCO (some centres undefined)	-	-	-	-	.	.
CCc1ccccc1N1CC(C(=O)Nc2cc(S(=O)(=O)N3CCCC3)ccc2Cl)CC1=O (centres undefined)	-	.	-	-	.	.
CC(C)Oc1ccc(C(=O)NCC(=O)N2CCN(S(=O)(=O)/C=C/c3ccccc3)CC2)cc1	-	.	-	-	.	.
COc1ccc(CNC(=O)C(=O)NCC2OCCCN2S(=O)(=O)c2cccs2)cc1 (centres undefined)	-	-	-	-	.	.
Cc1c2cnn(CC(=O)NCCCN3CCCCC3C)c(=O)c2c(C)n1Cc1ccccc1 (centres undefined)	-	24	-	-	36	44
COc1cc(/C=C/C(=O)C2C(=O)C=C(C)OC2=O)cc(OC)c1O (centres undefined)	-	37	-	-	-	28
O=C(O)c1ccc(CSc2nc3ccccc3c(=O)n2-c2ccccc2)cc1	-	-	-	-	.	.
CCC(CO)[n+]1c(C)cc(/C=C2\Sc3ccccc3N2Cc2ccccc2)cc1C (centres undefined)	.	126.8	-	-	130.8	134.4
CC1(C(=O)NS(=O)(=O)c2cccs2)CCN1C(=O)CC1CC1 (centres undefined)	.	.	-	-	.	.
CCOC(=O)c1c(C)[nH]c(O)c1C=Nc1ccc(C(F)(F)F)cc1	-	36	-	-	30	40
CCCn1c2c(c(O)c(C(=O)NCc3ccccc3)c1=O)CCCC2	-	-	-	-	.	.
CCCSc1nnc(NC(=O)c2sc3nc(-c4cccs4)ccc3c2N)s1	-	66.3	-	-	-	27.5
COc1ccc(/C=C2\Oc3cc(OCC(=O)N4CCC(C(=O)O)CC4)ccc3C2=O)c(OC)c1	-	65.1	-	-	90.2	98.4
O=C(CSCc1cc(=O)n2ccsc2n1)Nc1ccccc1	-	-	-	-	.	.
N#Cc1cc(N2CCCCC2)c([N+](=O)[O-])cc1C#N	-	-	-	-	.	.
N#CC1(C#N)CC(C=O)=C(N)C1(C#N)CC(=O)c1ccc(F)cc1 (centres undefined)	-	56.9	-	-	31.6	42.5
N#C/C(=C\c1ccc(O)c(O)c1)C(=O)c1ccc(O)c(O)c1	-	26.9	-	-	68.9	73.8
SMILES	Rtt109 Vps75	TPT1 inhibitor	CSN inh	HNF4A DNA FP	TPT1 inh confirm	RNase T1 inh
O=C(N/N=C/c1ccco1)c1cc([N+](=O)[O-])cc([N+](=O)[O-])c1	-	-	-	-	.	.
Cc1noc(C)c1C(=O)N(CC(C)C)c1nc2ccccc2s1	-	-	-	-	.	.
Cc1ccc(S(=O)(=O)N(c2nc(N(C)C)nc(N(C)C)n2)n2cnnc2)cc1	-	28.9	-	-	-	-
COc1ccc(/C=C2\SC(=S)N(C(C(=O)O)c3ccccc3)C2=O)c(OC)c1 (centres undefined)	?	27	-	-	40	53
COC(=O)CN1C(=O)N/C(=C/c2cc3c(cc2OC)OCO3)C1=O	-	-	-	-	.	.
Cc1coc(C)c1C(=O)Nc1ccc2ccccc2c1	-	.	-	-	.	.
CCCN(CCC)C1=N/C(=C\c2ccco2)C(=O)N1c1ccccc1	-	26	-	-	-	22
O=[N+]([O-])c1ccc(Cl)c(C[n+]2cccc3ccccc32)c1	-	58.9	-	-	-	-
O=C(N/N=C/c1ccc(Cl)cc1Cl)c1ccncc1	-	-	-	-	.	.
O=C1c2ccccc2S(=O)(=O)c2cc(N3CCN(C(=O)c4ccccc4)CC3)ccc21	.	34.6	.	.	60.6	70.3
O=C(NNC(=O)c1csc(N2CCOCC2)n1)c1cccnc1	?	-	-	-	.	.
CCN1CCN(S(=O)(=O)c2ccc(C(=O)Nc3sc4c(c3C(N)=O)CCN(CC)C4)cc2)CC1	-	96	-	-	115	118
COCCN=c1scc(-c2cc(OC)c(OC)c(OC)c2)n1/N=C/c1c(C)[nH]c2ccccc12	-	44.2	-	-	59.8	70.6
COC(=O)CSc1nc2sc3c(c2c(=O)n1-c1ccccc1)CCN(C)C3	-	-	-	-	.	.
Cn1cc(/C=C2\SC(=S)N(NC(=O)c3ccccc3Cl)C2=O)c2ccccc21	-	76	-	-	176	162
CC1=CN2C(=N)/C(=C/c3ccco3)C(=O)N=C2S1	-	-	-	-	.	.
O=C1S/C(=C\c2ccc(N3CCOCC3)o2)C(=O)N1c1ccccc1	-	+	-	-	185	166
CC[n+]1c(/C=C/Nc2ccccc2)oc2ccc(OC)cc21	-	86.2	-	-	94.8	100.6
Cc1ccc(C(=O)NCC(=O)OCC(=O)Nc2cc(C)c(C)cc2[N+](=O)[O-])cc1	-	-	-	-	.	.
O=C(CC(C(=O)O)c1ccccc1)Nc1cccc2ccccc12 (centres undefined)	-	30.0	-	-	-	-
COc1ccc(N2C(=O)c3ccccc3NC(=O)C2C(=O)NCCc2ccccc2F)cc1 (centres undefined)	.	.	-	-	.	.
Cc1ccnc(NS(=O)(=O)c2ccc(-n3cccn3)cc2)c1	-	-	-	-	.	.
COc1ccc(-n2c(C)cc(/C=C3/SC(=S)N(C)C3=O)c2C)cc1	-	28.3	-	51.5	63.2	74.6
O=C(O)CN1C(=O)/C(=C\c2cn(CC(=O)N3CCOCC3)c3ccccc23)SC1=S	-	181.0	-	-	149.9	144.3
CCOc1ccc2nc(N3C(=O)/C(=C/c4ccccc4)NC3=S)sc2c1	-	25.7	-	-	35.3	45.1
CCc1cc(C(=O)N(CC)CC(=O)Nc2ccc(OC)cc2)sc1C	-	.	-	-	.	.
O=C(C1=C(O)C(=O)N(c2ncccn2)C1c1ccc(Cl)c(Cl)c1)c1ccco1 (centres undefined)	.	28	48	-	30	39
C[C@@H]1CN([C@@H](C)CO)C(=O)CCCn2nncc2CO[C@H]1CN(C)Cc1ccccc1	.	.	-	-	.	.
COc1cc([N+](=O)[O-])ccc1N/C=C/C(=O)c1cccs1	-	167	-	-	143	136
